According to ChEMBL document CHEMBL4190234, “Design, synthesis and anticancer activity of new monastrol analogues bearing 1,3,4-oxadiazole moiety” (Eur J Med Chem, 2017):

What was measured:
Format in all cases: functional
CAKI-1 = test: Growth inhibition of human Caki1 cells at 10 uM incubated for 48 hrs by sulforhodamine B assay relative to control; conditions: CAKI-1, 48 h, read-out: GI
Procedure, shortened: (§1)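 Single-dose screen at 10 μM final: cells in RPMI 1640, 5% FBS, 2 mM L-glutamine, plated 5,000–40,000/well, preincubated 24 h at 37°C, 5% CO2; drug 48 h; adherent cells fixed with 10% TCA, suspension cells with 16% TCA; SRB stain, absorbance 515 nm; percentage growth versus untreated control, with time-zero plates.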

786-0 = test: Growth inhibition of human 786-0 cells at 10 uM incubated for 48 hrs by sulforhodamine B assay relative to control; conditions: 786-0, 48 h, read-out: GI; procedure, shortened: as §1
OVCAR-3 = test: Growth inhibition of human OVCAR3 cells at 10 uM incubated for 48 hrs by sulforhodamine B assay relative to control; conditions: OVCAR-3, 48 h, read-out: GI; procedure, shortened: as §1
HCT-15 = test: Growth inhibition of human HCT15 cells at 10 uM incubated for 48 hrs by sulforhodamine B assay relative to control; conditions: HCT-15, 48 h, read-out: GI; procedure, shortened: as §1
SF-539 = test: Growth inhibition of human SF539 cells at 10 uM incubated for 48 hrs by sulforhodamine B assay relative to control; conditions: SF-539, 48 h, read-out: GI
Procedure, shortened: (§2)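 NCI single-dose screen: cells grown in RPMI 1640 with 5% FBS and 2 mM L-glutamine, plated at 5,000–40,000 cells/well and preincubated 24 h at 37 °C, 5% CO2. Compounds taken from DMSO stock and tested at final 10 µM for 48 h. Cells fixed with TCA, stained with 0.4% SRB, absorbance read at 515 nm. Percentage growth calculated against untreated controls; controls held DMSO at the same dilution.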

UO-31 = test: Growth inhibition of human UO31 cells at 10 uM incubated for 48 hrs by sulforhodamine B assay relative to control; conditions: UO-31, 48 h, read-out: GI; procedure, shortened: as §2
MDA-MB-435 = test: Growth inhibition of human MDA-MB-435 cells at 10 uM incubated for 48 hrs by sulforhodamine B assay relative to control; conditions: MDA-MB-435, 48 h, read-out: GI; procedure, shortened: as §1
NCI-H522 = test: Growth inhibition of human NCI-H522 cells at 10 uM incubated for 48 hrs by sulforhodamine B assay relative to control; conditions: NCI-H522, 48 h, read-out: GI; procedure, shortened: as §1
DU-145 = test: Growth inhibition of human DU145 cells at 10 uM incubated for 48 hrs by sulforhodamine B assay relative to control; conditions: DU-145, 48 h, read-out: GI; procedure, shortened: as §1
A549 = test: Growth inhibition of human A549/ATCC cells at 10 uM incubated for 48 hrs by sulforhodamine B assay relative to control; conditions: A549, 48 h, read-out: GI; procedure, shortened: as §1
OVCAR-5 = test: Growth inhibition of human OVCAR5 cells at 10 uM incubated for 48 hrs by sulforhodamine B assay relative to control; conditions: OVCAR-5, 48 h, read-out: GI; procedure, shortened: as §1
OVCAR-4 = test: Growth inhibition of human OVCAR4 cells at 10 uM incubated for 48 hrs by sulforhodamine B assay relative to control; conditions: OVCAR-4, 48 h, read-out: GI; procedure, shortened: as §1
EKVX = test: Growth inhibition of human EKVX cells at 10 uM incubated for 48 hrs by sulforhodamine B assay relative to control; conditions: read-out: GI; procedure, shortened: as §1
A498 = test: Growth inhibition of human A498 cells at 10 uM incubated for 48 hrs by sulforhodamine B assay relative to control; conditions: A498, 48 h, read-out: GI; procedure, shortened: as §1
NCI/ADR-RES = test: Growth inhibition of human NCI/ADR-RES cells at 10 uM incubated for 48 hrs by sulforhodamine B assay relative to control; conditions: read-out: GI; procedure, shortened: as §1
RXF 393 = test: Growth inhibition of human RXF393 cells at 10 uM incubated for 48 hrs by sulforhodamine B assay relative to control; conditions: RXF 393, 48 h, read-out: GI; procedure, shortened: as §1
BT-549 = test: Growth inhibition of human BT549 cells at 10 uM incubated for 48 hrs by sulforhodamine B assay relative to control; conditions: BT-549, 48 h, read-out: GI; procedure, shortened: as §1
NCI-H23 = test: Growth inhibition of human NCI-H23 cells at 10 uM incubated for 48 hrs by sulforhodamine B assay relative to control; conditions: NCI-H23, 48 h, read-out: GI; procedure, shortened: as §1
HOP-62 = test: Growth inhibition of human HOP62 cells at 10 uM incubated for 48 hrs by sulforhodamine B assay relative to control; conditions: HOP-62, 48 h, read-out: GI; procedure, shortened: as §1
HCC 2998 = test: Growth inhibition of human HCC2998 cells at 10 uM incubated for 48 hrs by sulforhodamine B assay relative to control; conditions: HCC 2998, 48 h, read-out: GI; procedure, shortened: as §1
MDA-MB-468 = test: Growth inhibition of human MDA-MB-468 cells at 10 uM incubated for 48 hrs by sulforhodamine B assay relative to control; conditions: MDA-MB-468, 48 h, read-out: GI; procedure, shortened: as §1
HL-60(TB) = test: Growth inhibition of human HL-60(TB) cells at 10 uM incubated for 48 hrs by sulforhodamine B assay relative to control; conditions: HL-60, 48 h, read-out: GI
Procedure, shortened: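 Single dose of 10 µM in the NCI ~60-line panel. Cells grown in RPMI 1640 with 5% FBS and 2 mM L-glutamine, plated and pre-incubated 24 h, then exposed 48 h at 37°C under 5% CO2. Suspension cells fixed with TCA (16% final) and stained with sulforhodamine B, A515 read. Reported as percent growth versus untreated control and as GI%.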

MOLT-4 = test: Growth inhibition of human MOLT4 cells at 10 uM incubated for 48 hrs by sulforhodamine B assay relative to control; conditions: MOLT-4, 48 h, read-out: GI; procedure, shortened: as §1
SNB-75 = test: Growth inhibition of human SNB75 cells at 10 uM incubated for 48 hrs by sulforhodamine B assay relative to control; conditions: SNB-75, 48 h, read-out: GI; procedure, shortened: as §2
SK-OV-3 = test: Growth inhibition of human SKOV3 cells at 10 uM incubated for 48 hrs by sulforhodamine B assay relative to control; conditions: SK-OV-3, 48 h, read-out: GI; procedure, shortened: as §2
HCT-116 = test: Growth inhibition of human HCT116 cells at 10 uM incubated for 48 hrs by sulforhodamine B assay relative to control; conditions: HCT-116, 48 h, read-out: GI; procedure, shortened: as §1
SN12C = test: Growth inhibition of human SN12C cells at 10 uM incubated for 48 hrs by sulforhodamine B assay relative to control; conditions: read-out: GI; procedure, shortened: as §2
NCI-H226 = test: Growth inhibition of human NCI-H226 cells at 10 uM incubated for 48 hrs by sulforhodamine B assay relative to control; conditions: NCI-H226, 48 h, read-out: GI; procedure, shortened: as §1
HOP-92 = test: Growth inhibition of human HOP92 cells at 10 uM incubated for 48 hrs by sulforhodamine B assay relative to control; conditions: HOP-92, 48 h, read-out: GI; procedure, shortened: as §1

SMILES	inhibition of growth at 10 µM (786-0) [%]	inhibition of growth at 10 µM (OVCAR-3) [%]	inhibition of growth at 10 µM (HCT-15) [%]	inhibition of growth at 10 µM (SF-539) [%]	inhibition of growth at 10 µM (UO-31) [%]	inhibition of growth at 10 µM (MDA-MB-435) [%]	inhibition of growth at 10 µM (NCI-H522) [%]	inhibition of growth at 10 µM (DU-145) [%]	inhibition of growth at 10 µM (A549) [%]	inhibition of growth at 10 µM (OVCAR-5) [%]	inhibition of growth at 10 µM (OVCAR-4) [%]	inhibition of growth at 10 µM (EKVX) [%]	inhibition of growth at 10 µM (A498) [%]	inhibition of growth at 10 µM (NCI/ADR-RES) [%]	inhibition of growth at 10 µM (RXF 393) [%]	inhibition of growth at 10 µM (BT-549) [%]	inhibition of growth at 10 µM (NCI-H23) [%]	inhibition of growth at 10 µM (HOP-62) [%]	inhibition of growth at 10 µM (HCC 2998) [%]	inhibition of growth at 10 µM (MDA-MB-468) [%]	further results
CC(=O)C1=C(C)NC(SCc2nnc(-c3ccc(C)cc3)o2)=NC1c1ccc(F)cc1 (centres undefined)	15.4	< 10	< 10	< 10	16.4	< 10	14.1	< 10	< 10	10.4	< 10	< 10	< 10	< 10	< 10	13.9	< 10	< 10	< 10	< 10	inhibition of growth at 10 µM (CAKI-1): 12%; inhibition of growth at 10 µM (HL-60(TB)): 19.2%; inhibition of growth at 10 µM (MOLT-4): < 10%; inhibition of growth at 10 µM (SNB-75): < 10%; inhibition of growth at 10 µM (SK-OV-3): < 10%; inhibition of growth at 10 µM (HCT-116): < 10%; inhibition of growth at 10 µM (SN12C): < 10%; inhibition of growth at 10 µM (NCI-H226): 10.4%; inhibition of growth at 10 µM (HOP-92): < 10%
CCOC(=O)C1=C(C)NC(SCc2nnc(-c3ccc(Cl)cc3)o2)=NC1c1ccc(Cl)cc1Cl (centres undefined)	34.8	37.2	44.7	13.6	62.8	31	49.8	26.9	46.5	11	47.3	22.8	22.3	45.4	56.6	10.3	34	17.5	15.5	11.6	inhibition of growth at 10 µM (HL-60(TB)): 106%; inhibition of growth at 10 µM (MOLT-4): 88.8%; inhibition of growth at 10 µM (SNB-75): 15.9%; inhibition of growth at 10 µM (SK-OV-3): < 10%; inhibition of growth at 10 µM (HCT-116): 71.2%; inhibition of growth at 10 µM (SN12C): 34.6%; inhibition of growth at 10 µM (NCI-H226): 21%; inhibition of growth at 10 µM (HOP-92): 73.6%
CC(=O)C1=C(C)NC(SCc2nnc(-c3ccc(Cl)cc3)o2)=NC1c1ccc(F)cc1 (centres undefined)	16.4	< 10	< 10	< 10	26.1	< 10	15.6	< 10	< 10	< 10	< 10	< 10	< 10	< 10	< 10	< 10	< 10	< 10	< 10	11.3	inhibition of growth at 10 µM (CAKI-1): 16.9%; inhibition of growth at 10 µM (HL-60(TB)): 11.5%; inhibition of growth at 10 µM (MOLT-4): < 10%; inhibition of growth at 10 µM (SNB-75): 16.8%; inhibition of growth at 10 µM (SK-OV-3): < 10%; inhibition of growth at 10 µM (HCT-116): 13.1%; inhibition of growth at 10 µM (SN12C): < 10%; inhibition of growth at 10 µM (NCI-H226): 11.6%; inhibition of growth at 10 µM (HOP-92): < 10%
COc1ccc(-c2nnc(CSC3=NC(c4ccc(F)cc4)C(C(C)=O)=C(C)N3)o2)cc1 (centres undefined)	< 10	< 10	< 10	< 10	29.7	< 10	18	< 10	15.6	< 10	12.2	< 10	< 10	< 10	< 10	< 10	< 10	19.4	< 10	< 10	inhibition of growth at 10 µM (CAKI-1): 29.9%; inhibition of growth at 10 µM (HL-60(TB)): 15.2%; inhibition of growth at 10 µM (MOLT-4): 10.9%; inhibition of growth at 10 µM (SNB-75): 17.3%; inhibition of growth at 10 µM (SK-OV-3): 18.3%; inhibition of growth at 10 µM (HCT-116): < 10%; inhibition of growth at 10 µM (SN12C): < 10%; inhibition of growth at 10 µM (NCI-H226): < 10%; inhibition of growth at 10 µM (HOP-92): 16.5%
CC(=O)C1=C(C)NC(SCc2nnc(-c3ccc(Cl)cc3)o2)=NC1c1ccc(Cl)cc1 (centres undefined)	12.6	< 10	11	< 10	43.6	< 10	20.9	< 10	21.4	< 10	< 10	< 10	< 10	< 10	< 10	15.1	< 10	11.6	< 10	10.8	inhibition of growth at 10 µM (CAKI-1): 21.1%; inhibition of growth at 10 µM (HL-60(TB)): 40.3%; inhibition of growth at 10 µM (MOLT-4): 24.4%; inhibition of growth at 10 µM (SNB-75): 28.1%; inhibition of growth at 10 µM (SK-OV-3): < 10%; inhibition of growth at 10 µM (HCT-116): 25.8%; inhibition of growth at 10 µM (SN12C): 13%; inhibition of growth at 10 µM (NCI-H226): 11.4%; inhibition of growth at 10 µM (HOP-92): 26.5%
